≈ marks a conversion by molar mass, not a printed value. Calls of active or inactive are those of the source. The rule behind the calls is not given here.
Assays:
Homo sapiens [1] = species: Homo sapiens; test: Inhibition of NF-kappaB in human L428 cells at 10 ug/ml after 2 hrs by luciferase reporter gene assay relative to control; assay type: cell-based
In short: (§1)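 L428 cells stably carrying NF-κB-luciferase reporter (kept in 500 µg/ml G418), 10⁶ per well in 1 ml medium with DMSO solvent and compound (10-50 μg/ml) for 2 h, triplicate wells. Lysates assayed for luciferase, luminescence normalized to Bradford protein. Solvent control = 100%; Nuphar extract positive control; mean and SD of three independent experiments.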

Homo sapiens [2] = species: Homo sapiens; test: Inhibition of NF-kappaB in human L428 cells at 20 ug/ml after 2 hrs by luciferase reporter gene assay relative to control; assay type: cell-based; in short: as §1
Homo sapiens [3] = species: Homo sapiens; test: Inhibition of NF-kappaB in human L428 cells at 30 ug/ml after 2 hrs by luciferase reporter gene assay relative to control; assay type: cell-based; in short: as §1
Homo sapiens [4] = species: Homo sapiens; test: Inhibition of NF-kappaB in human L428 cells at 40 ug/ml after 2 hrs by luciferase reporter gene assay relative to control; assay type: cell-based; in short: as §1
Homo sapiens [5] = species: Homo sapiens; test: Inhibition of NF-kappaB in human L428 cells at 50 ug/ml after 2 hrs by luciferase reporter gene assay relative to control; assay type: cell-based; in short: as §1
Homo sapiens [6] = species: Homo sapiens; test: Inhibition of NF-kappaB in human L428 cells after 2 hrs by luciferase reporter gene assay; assay type: cell-based; in short: as §1
Mus musculus = species: Mus musculus; test: Inhibition of LPS-induced NFkappaB activation in mouse RAW264.7 cells at 100 ug/ml after 24 hrs by luciferase reporter gene assay relative to control; assay type: cell-based
Homo sapiens [7] = species: Homo sapiens; test: Inhibition of IL-1beta-induced NFkappaB activation in human OA chondrocytes at 100 ug/ml after 24 hrs by luciferase reporter gene assay relative to control; assay type: cell-based
L-428 [8] = test: Cytotoxicity against human L428 cells assessed as reduction in cell viability after 48 hrs by XTT assay; assay type: functional, cell-based; conditions: for IC50: L-428, 48 h
In short: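 L428 Hodgkin's lymphoma cells (RPMI 1640; lack IκBα, constitutive NF-κB), 3 x 10^4 per well in 200 µl, treated with graded concentrations for 48 h at 37 °C in triplicate. XTT added for 4 h at 37 °C, absorbance read at 450 nm. Control = 100% survival; mean and SD of three independent experiments.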

A549 [9] = test: Cytotoxicity against human A549 cells assessed as reduction in cell viability after 48 hrs by XTT assay; assay type: functional, cell-based; conditions: A549, 48 h
In short: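 A549 cells (DMEM, 10% heat-inactivated FBS, L-glutamine, Pen-Strep), 3 x 10^4 per well, left 24 h to form monolayer, then exposed to graded concentrations for 48 h in triplicate. XTT added, further 4 h at 37 °C, absorbance at 450 nm. Untreated control = 100% survival; mean and SD of three independent experiments.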

A549 [10] = test: Anti-migratory activity against human A549 cells assessed as reduction in wound closure at 5 ug/ml after 48 hrs by wound scratch assay; assay type: functional, cell-based
In short: (§2)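 A549 cells seeded in 6-well plates without compound; after monolayer formed (24 h), compound or DMSO vehicle added and monolayer scratched. Wound closure recorded after 48 h; concentrations 2-10 μg/ml. Representative of three independent experiments.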

L-428 [11] = test: Inhibition of NFkappaB p50 subunit expression in nuclear fractions of human L428 cells after 2 hrs by Western method; assay type: functional, cell-based
In short: (§3)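 10 x 10^6 L428 cells per sample exposed 2 h to various concentrations or DMSO. Cytosolic and nuclear fractions prepared by hypotonic lysis, needle shearing and high-salt nuclear extraction. 40 µg protein (Bradford) run on 10% SDS-PAGE, immunoblotted for p50, p65, RelB; β-actin and Lamin B loading controls; ECL detection. At least three independent experiments.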

L-428 [12] = test: Inhibition of NFkappaB p65 subunit expression in nuclear fractions of human L428 cells after 2 hrs by Western method; assay type: functional, cell-based; in short: as §3
L-428 [13] = test: Inhibition of RelB protein expression in nuclear fractions of human L428 cells at 5 to 30 ug/ml after 2 hrs by Western method; assay type: functional, cell-based; in short: as §3
L-428 [14] = test: Inhibition of RelB protein expression in cytosolic fractions of human L428 cells at 5 to 30 ug/ml after 2 hrs by Western method; assay type: functional, cell-based; in short: as §3
[15] = target: Transcription factor p65 (Homo sapiens) (UniProt Q04206); test: Inhibition of NFkappaB p65 subunit in human L428 cells assessed as depletion of p65 subunit from nucleus after 2 hrs by DAPI staining based confocal microscopic method; assay type: cell-based
In short: (§4)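 L428 cells incubated 2 h at 37 °C with compound at 10 or 30 μg/ml, cytocentrifuged (900 rpm, 5 min), fixed in 8% formalin 20 min. Separate staining with anti-p65 or anti-p50 plus fluorescent secondary antibodies; nuclei stained with DAPI. Nuclear localization imaged by confocal microscopy.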

Homo sapiens [16] = species: Homo sapiens; test: Inhibition of NFkappaB p50 subunit in human L428 cells assessed as depletion of […] subunit from nucleus after 2 hrs by DAPI staining based confocal microscopic method; assay type: cell-based; in short: as §4
L-428 [17] = test: Inhibition of NFkappaB p50 subunit expression in cytosolic fractions of human L428 cells after 2 hrs by Western method; assay type: functional, cell-based; in short: as §3
L-428 [18] = test: Inhibition of NFkappaB p65 subunit expression in cytosolic fractions of human L428 cells after 2 hrs by Western method; assay type: functional, cell-based; in short: as §3
L-428 [19] = test: Inhibition of RelB protein expression in nuclear fractions of human L428 cells at 10 to 40 ug/ml after 2 hrs by Western method; assay type: functional, cell-based; in short: as §3
L-428 [20] = test: Inhibition of RelB protein expression in cytosolic fractions of human L428 cells at 10 to 40 ug/ml after 2 hrs by Western method; assay type: functional, cell-based; in short: as §3
A549 [21] = test: Anti-migratory activity against human A549 cells assessed as reduction in wound closure at 10 ug/ml after 48 hrs by wound scratch assay; assay type: functional, cell-based; in short: as §2
L-428 [22] = test: Inhibition of NFkappaB p50 subunit expression in nuclear fractions of human L428 cells at 10 to 40 ug/ml after 2 hrs by Western method; assay type: functional, cell-based; in short: as §3
L-428 [23] = test: Inhibition of NFkappaB p65 subunit expression in nuclear fractions of human L428 cells at 10 to 40 ug/ml after 2 hrs by Western method; assay type: functional, cell-based; in short: as §3
L-428 [24] = test: Inhibition of NFkappaB p50 subunit expression in cytosolic fractions of human L428 cells at 10 to 40 ug/ml after 2 hrs by Western method; assay type: functional, cell-based; in short: as §3
L-428 [25] = test: Inhibition of NFkappaB p65 subunit expression in cytosolic fractions of human L428 cells at 10 to 40 ug/ml after 2 hrs by Western method; assay type: functional, cell-based; in short: as §3

Sequence of Transcription factor p65 (Homo sapiens) (Q04206 whole entry): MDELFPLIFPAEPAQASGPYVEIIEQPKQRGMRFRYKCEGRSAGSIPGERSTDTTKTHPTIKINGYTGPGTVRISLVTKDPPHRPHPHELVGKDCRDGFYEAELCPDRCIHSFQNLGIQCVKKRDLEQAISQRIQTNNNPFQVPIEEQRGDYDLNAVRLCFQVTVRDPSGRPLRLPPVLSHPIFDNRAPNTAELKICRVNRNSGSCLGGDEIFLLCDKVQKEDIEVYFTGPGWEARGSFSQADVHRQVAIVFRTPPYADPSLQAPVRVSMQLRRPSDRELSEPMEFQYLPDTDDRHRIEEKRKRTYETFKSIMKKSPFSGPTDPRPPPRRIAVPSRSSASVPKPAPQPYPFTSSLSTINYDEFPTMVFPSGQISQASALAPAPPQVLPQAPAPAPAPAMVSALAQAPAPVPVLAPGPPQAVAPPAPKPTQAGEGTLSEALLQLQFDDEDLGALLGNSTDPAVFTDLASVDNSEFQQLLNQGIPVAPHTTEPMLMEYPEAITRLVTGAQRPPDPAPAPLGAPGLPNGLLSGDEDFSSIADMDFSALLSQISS

SMILES | inhibition (Homo sapiens [1]) | inhibition (Homo sapiens [2]) | inhibition (Homo sapiens [3]) | inhibition (Homo sapiens [4]) | inhibition (Homo sapiens [5]) | inhibition (Homo sapiens [6]) | other results
O=C(/C=C/C=C/c1ccc2c(c1)OCO2)N1CCCCC1 | 67.3% | 67.5% | 85.1% | 86.6% | 90.2% | Dose-dependent effect | inhibition (Mus musculus): 75%; inhibition (Homo sapiens [7]): 90%
COc1ccc(/C=C/C=C/C(=O)N2CCCCC2)c(OC)c1OC | 39.2% | 52.9% | 59.2% | 59.8% | 62.9% | Dose-dependent effect | 
O=C(/C=C/C=C/c1ccccc1)N1CCCCC1 | 71.9% | 73.9% | 82.2% | 85.9% | 88.2% | Dose-dependent effect | Activity (L-428 [8]): Dose-dependent effect; IC50 (L-428 [8]): 43.2 µg/mL (≈ 179 µM); IC50 (A549 [9]): 57.1 µg/mL (≈ 237 µM); Activity (A549 [10]): Active; inhibition (L-428 [11]): Dose-dependent effect; inhibition (L-428 [12]): Dose-dependent effect; inhibition (L-428 [13]): inactive; inhibition (L-428 [14]): inactive; inhibition [15]: Dose-dependent effect; inhibition (Homo sapiens [16]): Dose-dependent effect; inhibition (L-428 [17]): Dose-dependent effect; inhibition (L-428 [18]): Dose-dependent effect
CC(=O)Oc1ccc(/C=C/C=C/C(=O)N2CCCCC2)cc1 | 70.3% | 71.4% | 75.3% | 78.1% | 80.1% | Dose-dependent effect | 
O=C(/C=C/C=C/c1ccc(O)cc1)N1CCCCC1 | 68.4% | 79.6% | 89.8% | 91.5% | 92.2% | Dose-dependent effect | 
COc1ccc(/C=C/C=C/C(=O)N2CCCCC2)cc1 | 69.7% | 76.3% | 77.2% | 86.9% | 89.9% | Dose-dependent effect | Activity (L-428 [8]): Dose-dependent effect; IC50 (L-428 [8]): 16.8 µg/mL (≈ 62.1 µM); IC50 (A549 [9]): 63.2 µg/mL (≈ 233 µM); Activity (A549 [10]): Active; inhibition (L-428 [11]): Dose-dependent effect; inhibition (L-428 [12]): Dose-dependent effect; inhibition (L-428 [19]): inactive; inhibition (L-428 [20]): inactive; inhibition [15]: Dose-dependent effect; inhibition (Homo sapiens [16]): Dose-dependent effect; inhibition (L-428 [17]): Dose-dependent effect; inhibition (L-428 [18]): Dose-dependent effect
O=C(/C=C/C=C/c1ccc(OC2CCCC2)cc1)N1CCCCC1 | 57.6% | 61.7% | 63.2% | 69.7% | 72.2% | Dose-dependent effect | 
COc1cc(/C=C/C=C/C(=O)N2CCCCC2)cc(OC)c1OC | 34.1% | 44.6% | 53.1% | 56.9% | 59.8% | Dose-dependent effect | 
CN(C)c1ccc(/C=C/C=C/C=C/C(=O)N2CCCCC2)cc1 | 37.2% | 56.2% | 56.8% | 57.2% | 59.9% | Dose-dependent effect | 
COc1ccc(/C=C/C=C/C(=O)N2CCCCC2)cc1OC | 43.4% | 67.5% | 73.9% | 78.9% | 80.1% | Dose-dependent effect | 
CN(C)c1ccc(/C=C/C=C/C(=O)N2CCCCC2)cc1 | 95.5% | 96.6% | 97.3% | 97.7% | 97.9% | Dose-dependent effect | Activity (L-428 [8]): Dose-dependent effect; IC50 (L-428 [8]): 0.39 µg/mL (≈ 1.37 µM); IC50 (A549 [9]): 69.1 µg/mL (≈ 243 µM); Activity (A549 [21]): Active; inhibition (L-428 [22]): inactive; inhibition (L-428 [23]): inactive; inhibition (L-428 [24]): inactive; inhibition (L-428 [25]): inactive; inhibition (L-428 [19]): inactive; inhibition (L-428 [20]): inactive
O=C(/C=C/C=C/C=C/c1ccc2c(c1)OCO2)N1CCCCC1 | 34% | 56.6% | 65.8% | 71% | 71.2% | Dose-dependent effect | 
COc1ccc(/C=C/C=C/C=C/C(=O)N2CCCCC2)cc1 | 26.4% | 34% | 44.8% | 50.7% | 51.8% | Dose-dependent effect | 

Source: ChEMBL document CHEMBL4041511, “Synthesis of coumaperine derivatives: Their NF-κB inhibitory effect, inhibition of cell migration and their cytotoxic activity” (Eur J Med Chem, 2017)
